Experimental data reported in paper PMC4364388 (Biochimica et biophysica acta, 2015).
In brackets after ≈: the same amount, converted by molar mass. Several values for one entry are separate records, joined by “and”; a condition that tells them apart may be missing. Equal values may be shown once. Read-outs that look alike come from different tables or passages of the source.

Columns and labels:
rat UT-A1 [1] = target: T1, rat UT-A1 (Rattus norvegicus, UniProt Q62668); test: UT-A1 inhibition assay; format: cell-based; settings: for IC50: UT-A1 IC50, MDCK cells expressing rat UT-A1, YFP and AQP1, 20 min incubation; for Selectivity for UT-A1 vs. UT-B inhibition: comparison of IC50 values for UT-A1 and UT-B
T1 sequence (Q62668 1-929): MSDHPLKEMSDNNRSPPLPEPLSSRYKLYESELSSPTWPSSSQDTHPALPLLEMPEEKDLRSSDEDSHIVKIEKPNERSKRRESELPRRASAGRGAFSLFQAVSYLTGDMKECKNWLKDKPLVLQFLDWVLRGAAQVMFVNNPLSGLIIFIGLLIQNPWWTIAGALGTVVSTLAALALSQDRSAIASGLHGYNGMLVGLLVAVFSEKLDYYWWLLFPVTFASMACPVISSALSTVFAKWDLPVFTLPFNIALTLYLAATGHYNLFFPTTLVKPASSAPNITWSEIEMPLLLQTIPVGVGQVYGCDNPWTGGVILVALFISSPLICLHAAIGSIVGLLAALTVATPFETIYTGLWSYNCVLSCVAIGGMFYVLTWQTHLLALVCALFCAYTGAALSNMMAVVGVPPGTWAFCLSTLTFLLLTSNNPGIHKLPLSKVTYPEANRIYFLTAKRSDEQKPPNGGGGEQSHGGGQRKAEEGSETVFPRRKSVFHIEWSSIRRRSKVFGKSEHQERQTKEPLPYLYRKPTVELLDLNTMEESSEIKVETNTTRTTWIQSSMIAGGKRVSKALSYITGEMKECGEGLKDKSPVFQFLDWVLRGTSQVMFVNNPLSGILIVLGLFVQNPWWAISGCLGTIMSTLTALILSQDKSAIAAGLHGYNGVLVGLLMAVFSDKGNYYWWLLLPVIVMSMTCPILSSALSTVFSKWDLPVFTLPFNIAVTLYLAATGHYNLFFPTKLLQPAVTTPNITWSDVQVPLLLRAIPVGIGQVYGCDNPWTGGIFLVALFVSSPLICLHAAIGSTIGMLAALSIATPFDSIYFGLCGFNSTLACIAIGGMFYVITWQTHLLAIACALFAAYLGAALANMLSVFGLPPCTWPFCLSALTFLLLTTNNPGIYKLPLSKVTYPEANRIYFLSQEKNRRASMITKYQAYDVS

rat UT-B [2] = target: T2, rat UT-B (Rattus norvegicus, UniProt P97689); test: UT-B inhibition, erythrocyte lysis assay; format: cell-based; settings: for IC50: 15 min incubation
T2 sequence (P97689 1-384): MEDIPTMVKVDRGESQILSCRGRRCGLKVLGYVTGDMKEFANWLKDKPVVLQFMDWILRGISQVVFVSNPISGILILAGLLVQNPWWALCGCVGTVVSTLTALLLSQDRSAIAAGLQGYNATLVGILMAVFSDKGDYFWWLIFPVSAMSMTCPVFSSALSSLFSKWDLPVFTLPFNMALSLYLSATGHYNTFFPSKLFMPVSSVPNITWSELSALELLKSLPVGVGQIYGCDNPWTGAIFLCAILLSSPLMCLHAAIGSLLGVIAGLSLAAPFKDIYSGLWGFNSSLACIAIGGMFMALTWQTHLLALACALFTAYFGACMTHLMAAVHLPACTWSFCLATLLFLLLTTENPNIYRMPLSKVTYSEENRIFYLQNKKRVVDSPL

rat UT-A1 [3] = target: T1, rat UT-A1; test: Functional studies of UT-A1 inhibition; format: cell-based
Summary of the method: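 MDCK cells stably co-expressing rat UT-A1, YFP-H148Q/V163S and human AQP1 were plated 24 h before assay. Reversibility: 15 min with 0.2 mM test compound, two PBS washes, then assay. Kinetics: 0.2 mM added at varied times before assay. Urea dependence: concentration-response at 80–1,600 mM urea gradients. Read-out was YFP fluorescence 7 s after urea addition, normalised to negative and positive controls.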

Water solubility = format: physicochemical
MDCK cells = test: Cytotoxicity to MDCK cells; format: cell-based, canine; settings: at solubility limit
rat UT-A1 [4] = target: T1, rat UT-A1; settings: read-out: UT-A1 IC50; earlier finding; cited from earlier work
rat UT-B [5] = target: T2, rat UT-B; settings: read-out: UT-B IC50; earlier finding; cited from earlier work
rats = settings: listed as DMTU; cited from earlier work
[6] = UT-B IC50, rat erythrocyte lysis assay
[7] = read-out: UT-B IC50, rat erythrocyte lysis assay

IC50 (rat UT-A1 [1]) | Selectivity for UT-A1 vs. UT-B inhibition (rat UT-A1 [1]) | IC50 (rat UT-B [2]; [6]) | UT-A1 inhibition activity (in words) (rat UT-A1 [1]) | UT-B inhibition activity (in words) (rat UT-B [2]) | IC50 (rat UT-B [2]; [7]) [mM] | Molecule | other results
1.3 ± 0.3 mM | UT-A1 selective | 10 ± 1 mM |  |  |  | NC(=S)Nc1ccc([N+](=O)[O-])cc1 [Compound 18, 4-nitrophenylthiourea] | 
> 25 mM |  | > 25 mM | inactive | inactive |  | CN(C)C(=S)N(C)C [Compound 5, Tetramethylthiourea] | 
 |  |  | loss of activity | loss of activity | 14 ± 2 | CNC(=O)NC [Compound 3, dimethylurea] | 
 | selective for UT-B over UT-A1 |  |  |  | 2.8 ± 0.5 | NC(=S)c1ccncc1 [Compound 26, thioisonicotinamide] | 
 | UT-B selective |  |  |  | 2.8 | NC(=S)c1ccncc1 [thioisonicotinamide] | 
> 25 mM |  | 10 ± 2 mM |  |  |  | NC(=S)c1cccnc1 [Compound 27, thionicotinamide] | 
~0.2 mM and 0.2 mM | non-selective | ~0.2 mM and 0.2 mM |  |  |  | NC(=S)Nc1cccc([N+](=O)[O-])c1 [Compound 32, 3-nitrophenylthiourea] | IC50 improvement relative to 18 (rat UT-A1 [1]): ~6 fold; Kinetics of UT-A1 inhibition (rat UT-A1 [3]; 0.2 mM added at different times prior to assay): very rapid; Reversibility of UT-A1 inhibition (rat UT-A1 [3]; 0.2 mM, 15 min incubation, washed twice): fully reversible; Inhibition mechanism from urea concentration-dependence of IC50 (rat UT-A1 [3]; urea gradients 80 to 1,600 mM): competitive inhibition mechanism; solubility (Water solubility; water): 640 µM (≈ 126 µg/mL); Cytotoxicity to MDCK cells (MDCK cells): no cytotoxicity
1.5 ± 0.4 mM |  | 0.4 ± 0.1 mM |  |  |  | NC(=S)Nc1ccc(Cl)c(Cl)c1 [Compound 21, 3,4-dichlorophenylthiourea] | 
 |  |  | potencies comparable to DMTU | potencies comparable to DMTU | 5.2 ± 0.6 | cyclohexylthiourea [Compound 12] | 
 |  |  |  |  | 3.9 ± 0.6 | CNC(=S)NC [Compound 1, N, N′-dimethylthiourea] | Water solubility (Water solubility): 7.9 M; Solubility in saline (Water solubility; saline): > 50 mg/mL; IC50 (rat UT-A1 [4]): 2 to 3 mM; IC50 (rat UT-B [5]): 2 to 3 mM; Diuretic action (rats): reduce urinary osmolality in rats and produce a salt-sparing diuresis

Molecule | IC50 (rat UT-A1 [1]) | Selectivity for UT-A1 vs. UT-B inhibition (rat UT-A1 [1]) | IC50 (rat UT-B [2]; [6]) | UT-A1 inhibition activity (in words) (rat UT-A1 [1]) | UT-B inhibition activity (in words) (rat UT-B [2]) | IC50 (rat UT-B [2]; [7]) [mM] | other results
NC(=S)Nc1ccccc1 [Compound 9, phenylthiourea] | 8.8 ± 0.3 mM |  | 14 ± 1 mM | potencies comparable to DMTU | potencies comparable to DMTU |  | 
NC(N)=S [Compound 2] |  |  |  | significant loss of UT-A1 and UT-B inhibition activity | significant loss of UT-A1 and UT-B inhibition activity | > 25 | 
